Series [1] is described as follows: melting temperature; fluorescence melt of hairpins on a sequencing array, two-state fit, raised by 9.35 °C to match UV melts. The note with it: sodium 0.088 M. An outline of the steps:
(§1)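 Folding enthalpy and melting temperature come from bootstrapped two-state fits to Cy3 fluorescence of library hairpins carrying annealed Cy3 and quencher oligos on a sequenced MiSeq flow cell. Imaging was done in 50 mM Na-HEPES pH 8.0, 25 mM NaCl, stepping by 2.5 °C up to 60 °C, and signals were normalised to pre-quench Cy3 and to control constructs. Results of four replicates were combined by inverse variance, and fitted temperatures were raised by 9.35 °C to match UV melts.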

Series [2] in a line: folding enthalpy; higher = less favourable; fluorescence melt of hairpins on a sequencing array, two-state fit. The settings on record: sodium 0.088 M. An outline of the steps: as §1

Turning to GTTCCTGGAAACAGGAGC (.(((((....))))).), the Tm in series [1] worked out at 48.3 °C. Besides, the folding enthalpy in series [2] is -23.4 kcal/mol.
The matching figures for GTTCCTGGAAACGGGAAC (((((.(....).))))): 50.7 °C and -40.9 kcal/mol.
In the same order, the values of GTTCGAGGAAACTTGAAC ((((.((....)).)))) are 44.5 °C and -32.4 kcal/mol.
The matching figures for GTTCGAGGAAACTTGAGC (.((.((....)).)).): 29.9 °C and -20.3 kcal/mol.
Regarding GTTCGCGAAAGCGAAAC ((((((....))).))), in series [1], the Tm turned out to be 55.3 °C. In addition, the folding enthalpy in series [2] is -12.6 kcal/mol.
In the same order, the values of GTTCGCGAAAGCGACAAC ((((((....)))..))) are 34.8 °C and -7.58 kcal/mol.
Turning to GTTCGCGAAAGCGCAAAC ((((((....)))..))), the Tm in series [1] came out at 29 °C. The folding enthalpy in series [2] was -7.42 kcal/mol.
The matching figures for GTTCGCGAAAGCGGAAAC ((((((....)))..))): 36.6 °C and -9.75 kcal/mol.
The matching figures for GTTCGCGGAAACACGAAC (((((.(....).))))): 48.9 °C and -39.7 kcal/mol.
Consider GTTCGGGAAACCGAAC ((((((....)))))), for which the Tm in series [1] was 61.1 °C. Besides, the folding enthalpy in series [2] is -38.1 kcal/mol.
The matching figures for GTTCGGGGAAACCCAAAC (((.(((....))).))): 36 °C and -23.8 kcal/mol.
GTTCGGGGAAACCTGGAC ((.(.((....)).).)): in series [1], the Tm turned out to be 36.8 °C. Also, the folding enthalpy in series [2] is -20.2 kcal/mol.
The matching figures for GTTCGGGGAAACTCGAGC (.(((.(....).))).): 35.9 °C and -19.7 kcal/mol.
In the same order, the values of GTTCGTCGAAAGACCAAC (((.(((....))).))) are 30.9 °C and -15.9 kcal/mol.
As to GTTCGTGAAAACGAAC ((((((....)))))), in series [1], the Tm turned out to be 61.9 °C. Besides, the folding enthalpy in series [2] is -32 kcal/mol.
In the same order, the values of GTTCGTGGAAACGCGAAC (((((.(....).))))) are 55.3 °C and -41.3 kcal/mol.
In the same order, the values of GTTCTCCCGAAAGGGAAC (((..(((....)))))) are 30.6 °C and -9.91 kcal/mol.
Consider GTTCTCCGAAAGGATAAC (((.(((....))).))), for which, in series [1], the Tm was found to be 41.2 °C. In addition, the folding enthalpy in series [2] is -26.4 kcal/mol.
In the same order, the values of GTTCTCGAAAGAGAAC ((((((....)))))) are 61 °C and -35.2 kcal/mol.
With GTTCTCGAAAGAGGCAAC ((((((....)))..))), the Tm in series [1] turned out to be 26.6 °C. Further, the folding enthalpy in series [2] was -9.31 kcal/mol.
In the same order, the values of GTTCTCGAAAGAGGGAAC ((((((....)))..))) are 31.4 °C and -17.6 kcal/mol.
Turning to GTTCTCGAAAGAGTGAAC ((((((....)))..))), the Tm in series [1] came out at 29.4 °C. Besides, the folding enthalpy in series [2] was -14.7 kcal/mol.
For the sequence GTTCTCGGAAACAAGAAC (((((.(....).))))), in series [1], the Tm amounted to 33.9 °C. Also, the folding enthalpy in series [2] was -14.8 kcal/mol.
In the same order, the values of GTTCTCGGAAACGAAAAC (((.(((....))).))) are 29.3 °C and -20 kcal/mol.
In the same order, the values of GTTCTCGGAAACGGGAAC ((((.((....)).)))) are 51 °C and -41.3 kcal/mol.
The matching figures for GTTCTGCGAAAGCAAAAC (((.(((....))).))): 38.4 °C and -16.7 kcal/mol.
As for GTTCTGGGAAACTGGAAC ((((..(....)..)))), the Tm in series [1] worked out at 34.8 °C. In addition, the folding enthalpy in series [2] was -31.9 kcal/mol.
Consider GTTCTTCGAAAGAAAAAC (((.(((....))).))), for which the Tm in series [1] turned out to be 25.4 °C. Also, the folding enthalpy in series [2] is -12.6 kcal/mol.
In the same order, the values of GTTGAACGAAAGTTAAAC (((.(((....))).))) are 41.2 °C and -26.9 kcal/mol.
In the same order, the values of GTTGAAGCGAAAGCTAAC (((..(((....)))))) are 34.3 °C and -13.5 kcal/mol.
In the case of GTTGACGAAAGTCAAAC ((((((....))).))), the Tm in series [1] was 51.3 °C. For the same sequence, the folding enthalpy in series [2] is -13.9 kcal/mol.
In the same order, the values of GTTGACGAAAGTCCGAAC ((((((....)))..))) are 29 °C and -10.6 kcal/mol.
The matching figures for GTTGACGAAAGTCGAAAC ((((((....)))..))): 30.9 °C and -12 kcal/mol.
In the same order, the values of GTTGACGAAAGTCGTAAC ((((((....)))..))) are 32.9 °C and -11.1 kcal/mol.
For GTTGACGAAAGTCTAAC ((((((....))).))), in series [1], the Tm amounted to 39.7 °C. Besides, the folding enthalpy in series [2] is -14.7 kcal/mol.
In the same order, the values of GTTGACGGAAACGTTGAC ((..(((....)))..)) are 37.5 °C and -25.4 kcal/mol.
In the same order, the values of GTTGAGAAATCAAC (((((....))))) are 42.2 °C and -19.9 kcal/mol.
In the same order, the values of GTTGAGGGAAACCTCAGC (.(((((....))))).) are 46.3 °C and -25.4 kcal/mol.
As to GTTGATCGAAAGATGAAC (((.(((....))).))), the Tm in series [1] was 37.1 °C. Further, in series [2], the folding enthalpy was -24.1 kcal/mol.
In the same order, the values of GTTGCAGGAAACCACAAC ((((..(....)..)))) are 27.4 °C and -18.2 kcal/mol.
The matching figures for GTTGCCGAAAGGCCAAC ((((((....))).))): 47.3 °C and -14.4 kcal/mol.
In the same order, the values of GTTGCCGAAAGGCTAAAC ((((((....)))..))) are 34.5 °C and -9.35 kcal/mol.
GTTGCCGGAAACGGTAAC (((.(((....))).))): the Tm in series [1] came out at 54.4 °C. In addition, the folding enthalpy in series [2] was -33.3 kcal/mol.
Turning to GTTGCGGGAAACCACAAC ((((.((....)).)))), the Tm in series [1] was 46.1 °C. The folding enthalpy in series [2] is -38.2 kcal/mol.
GTTGCGGGAAACCGTAAC (((.(((....))).))): in series [1], the Tm was determined as 51.2 °C. In addition, the folding enthalpy in series [2] is -34.3 kcal/mol.
The matching figures for GTTGCTCCGAAAGGAAAC (((..(((....)))))): 28.1 °C and -10 kcal/mol.
The matching figures for GTTGCTCGAAAGAGAAC (((.(((....)))))): 34.4 °C and -20.2 kcal/mol.
The matching figures for GTTGGAACGAAAGTTAAC (((..(((....)))))): 29.6 °C and -14.5 kcal/mol.
GTTGGAGGAAACTTCAGC (.((.((....)).)).): the Tm in series [1] turned out to be 30.5 °C. Besides, the folding enthalpy in series [2] was -12.7 kcal/mol.
In the same order, the values of GTTGGCACGAAAGTGAAC (((..(((....)))))) are 38.8 °C and -20.6 kcal/mol.
Take GTTGGCGAAAGCCAAAAC ((((((....)))..))): in series [1], the Tm was 41.5 °C. In addition, the folding enthalpy in series [2] was -10.5 kcal/mol.
The matching figures for GTTGGCGAAAGCCAAAC ((((((....))).))): 56.2 °C and -11.6 kcal/mol.
The matching figures for GTTGGCGAAAGCCACAAC ((((((....)))..))): 33.8 °C and -8.33 kcal/mol.
Consider GTTGGCGAAAGCCCCAAC ((((((....)))..))), for which, in series [1], the Tm turned out to be 22.5 °C. The folding enthalpy in series [2] is -6.64 kcal/mol.
In the same order, the values of GTTGGCGAAAGCCGCAAC ((((((....)))..))) are 26.3 °C and -9.16 kcal/mol.
The matching figures for GTTGGCGAAAGCCTAAAC ((((((....)))..))): 30.7 °C and -8.68 kcal/mol.
The matching figures for GTTGGCGAAAGCCTAAC ((((((....))).))): 43.4 °C and -12.8 kcal/mol.
Regarding GTTGGCGGAAACACCAAC (((((.(....).))))), in series [1], the Tm worked out at 47.4 °C. For the same sequence, in series [2], the folding enthalpy is -36 kcal/mol.
For GTTGGCGGAAACGCCAGC (.(((((....))))).), the Tm in series [1] turned out to be 58.2 °C. Besides, the folding enthalpy in series [2] was -15.4 kcal/mol.
Regarding GTTGGGCGAAAGCCAAAC (((.(((....))).))), the Tm in series [1] is 56.9 °C. Also, the folding enthalpy in series [2] is -21.5 kcal/mol.
In the same order, the values of GTTGGGCGAAAGCCAAC (((.(((....)))))) are 53 °C and -17.5 kcal/mol.
The matching figures for GTTGGGCGAAAGCCTAAC (((.(((....))).))): 54.9 °C and -23.1 kcal/mol.
The matching figures for GTTGGTACGAAAGTAAAC (((..(((....)))))): 34.6 °C and -19.1 kcal/mol.
With GTTGGTCCGAAAGGAAAC (((..(((....)))))), the Tm in series [1] was 36.9 °C. Moreover, the folding enthalpy in series [2] was -23.4 kcal/mol.
GTTGGTGGAAACACCAAC (((((((....))))))): the Tm in series [1] turned out to be 66.2 °C. Besides, in series [2], the folding enthalpy was -46.1 kcal/mol.
The matching figures for GTTGGTGGAAACGCCAAC (((((.(....).))))): 54.4 °C and -40 kcal/mol.
With GTTGTAGAAATACAAC ((((((....)))))), in series [1], the Tm amounted to 47.5 °C. Further, the folding enthalpy in series [2] is -32.4 kcal/mol.
As for GTTGTAGCGAAAGCTAAC (((..(((....)))))), in series [1], the Tm stood at 48.1 °C. Further, the folding enthalpy in series [2] was -23 kcal/mol.
GTTGTAGGAAACTATAAC (((.(((....))).))): the Tm in series [1] turned out to be 34 °C. The folding enthalpy in series [2] was -24.6 kcal/mol.
The matching figures for GTTGTCACGAAAGTGAAC (((..(((....)))))): 48.1 °C and -23.7 kcal/mol.
With GTTGTCGAAAGACACAAC ((((((....)))..))), in series [1], the Tm was 32.6 °C. In addition, the folding enthalpy in series [2] was -11 kcal/mol.
The matching figures for GTTGTCGAAAGACAGAAC ((((((....)))..))): 35.6 °C and -12.9 kcal/mol.
Take GTTGTCGAAAGACGTAAC ((((((....)))..))): the Tm in series [1] is 31.9 °C. Besides, the folding enthalpy in series [2] is -11.3 kcal/mol.

For the origin of these results see the array DNA melting data of Ke et al. (doi:10.1101/2024.01.08.574731).
